The results in this text go back to ChEMBL document CHEMBL4602726, “Discovery of the First Vitamin K Analogue as a Potential Treatment of Pharmacoresistant Seizures” (J Med Chem, 2020).

Data set [1] is described as follows: Toxicity in CF1 mouse assessed as induction of motor impairment during acute (1 hr) observation period by rotarod assay. Particulars: CF1, mouse, in vivo. Put shortly:
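Male CF-1 mice, ip dosing in miglyol 840/DMSO (95%/5%), up to 800 mg/kg. Rotarod at 6 rpm done 1 h after dosing, on the same animals just before 6 Hz testing. Falling three times within one minute scored as impaired; animals also inspected visually.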
(In general: The rotarod test checks motor coordination on a turning rod.)

A short description of data set [2]: Half life in mouse. Type of data set: ADME, organism-based. Particulars: in vivo.
Data set [3] can be described thus: Tmax in CD1 mouse at 20 mg/kg, ip measured after 0.083 to 24 hrs by LC-MS/MS analysis. The class given is ADME, organism-based. Particulars: in vivo.
Data set [4] is filed under the species Danio rerio. As to the kind of experiment: Anti-seizure activity in Zebrafish larvae assessed as reduction in PTZ-induced increase in total swimming distance in 15 mins at 5 uM pre-incubated for 1 hr prior to PTZ-induced seizure induction relative to control. Type of data set: functional. Further details: scale not given: the % may be the effect or the level left.

For data set [5], the species on record is Danio rerio. The data set is described as follows: Anti-seizure activity in Zebrafish. The class given is functional, organism-based. Put shortly: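 Single 7 dpf zebrafish larvae per well, pretreated 1 h at […] with compound (10 or 5 μM) in E3 buffer from DMSO stock. Then 15 mM PTZ added and movement tracked 15 min in 1-min bins. VPA 5 and 10 mM as positive controls, n=8 per group, one-way ANOVA.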

Data set [6] can be described thus: AUClast in CD1 mouse at 20 mg/kg, ip measured after 0.083 to 24 hrs by LC-MS/MS analysis. The class given is ADME, organism-based. Particulars: in vivo. Details: time lower 0.083 hr, dose 20 mg/kg, time upper 24 hr, route intraperitoneal. Put shortly:
(§1)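 Male CD-1 mice, 3 per route. Oral and ip at 20 mg/kg by gavage needle; iv at 5 mg/kg by tail vein. Vehicles were 20% DMA:40% PEG300:40% H2O for oral/iv and 5% DMSO:95% Neobee for ip. Blood sampled 0.083–24 h, plasma protein-precipitated with acetonitrile plus internal standard, LC-MS/MS (MRM). Non-compartmental analysis, linear trapezoidal AUC.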

For data set [7], the species on record is Danio rerio. The data set is described as follows: Anti-seizure activity in Zebrafish larvae assessed as reduction in PTZ-induced increase in total swimming distance in 15 mins at 10 uM pre-incubated for 1 hr prior to PTZ-induced seizure induction relative to control. The class given is functional. Details: scale not given: the % may be the effect or the level left.

A short description of data set [8]: Half life in CD1 mouse at 20 mg/kg, ip measured after 0.083 to 24 hrs by LC-MS/MS analysis. To be noted: in vivo. Type of data set: ADME, organism-based. In a few lines:
as §1

The nature of data set [9]: Cmax in CD1 mouse at 20 mg/kg, ip measured after 0.083 to 24 hrs by LC-MS/MS analysis. The class given is ADME, organism-based. Further details: dose 20 mg/kg, route intraperitoneal. To be noted: in vivo. Put shortly:
as §1

A short description of data set [10]: Toxicity in Zebrafish. Further details: species or system Danio rerio. To be noted: in vivo, read-out: LD50 (the source's name).
The nature of data set [11]: Toxicity in mouse HT22 cells assessed as inhibition of cell viability at 50 uM incubated for 48 hrs by Cell-titer-Blue dye based fluorescence spectrophotometry relative to control. Particulars: read-out: Activity. Further details: species or system HT-22. In a few lines:
(§2)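 HT-22 cells in DMEM high glucose with 10% FBS, 2000 per well. Serially diluted compound added after 12 h, incubated 48 h. […] Background subtracted, normalized to control wells.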

Data set [12] in a line: Toxicity in mouse HT22 cells assessed as inhibition of cell viability at 10 uM incubated for 48 hrs by Cell-titer-Blue dye based fluorescence spectrophotometry relative to control. Details: species or system HT-22. Particulars: read-out: Activity. In a few lines: as §2
The species named for data set [13] is Danio rerio. As to the kind of experiment: Increase in ATP concentration in zebrafish at 1 uM incubated for 24 hrs by fluorometric ATP assay relative to control. Type of data set: functional. In a few lines: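 7 dpf zebrafish larvae, one per well, kept at 28.5°C for 24 h with compound in E3 buffer (DMSO stock). DMSO vehicle in control wells. Twelve fish per condition pooled, flash-frozen, homogenized in ATP buffer and centrifuged. ATP in the supernatant read by fluorescence at ex 535/em 587 nm, normalized to total protein (BCA), and expressed as nmole/mg relative to DMSO control. n = 7–13.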

For another data set, the system named is Mus musculus. The data set is described as follows: Anti-seizure activity in ip dosed CF1 mouse assessed as attenuation of psychomotor seizures at stimulus intensities of 42 mA at pre-treated at 1 hr before test by 6 Hz limbic seizure test relative to control. Type of data set: functional.
A short description of data set [14]: Drug reactivity with 2-mercaptoethanol measured over 6 hrs. The class given is physicochemical.

Some results are limits rather than exact numbers.

As usually defined, the TD50 is the dose at which the toxic effect under study appears in half of the subjects. Regarding `CC[C@@H](C(N)=O)N1CCCC1=O`, in data set [1], the TD50 at 1 h is more than 500 mg/kg.
A word on the half-life: it is the time in which the quantity being followed falls by half. The Tmax is the time from dosing to the highest level. As a reminder, the EC50 is the concentration at which the effect is half-maximal. What is called AUC(0-t) is the area under the concentration-time curve up to a stated or last time point. Broadly, the Cmax is the maximum level reached in the sampled fluid or tissue. With `C#CCNC1=CC(=O)c2ccccc2C1=O`, the half-life in [2] and in data set [8] was 66 min each time. Also, the Tmax in data set [3] came out at 15 min. The figures for the Activity in the data set listed under Danio rerio [4] and in the data set listed under Danio rerio [7] were 7.4% and 5.4%, respectively. The compound also came in with an EC50 in the data set filed under Danio rerio [5] of 20 µM. In data set [6], this compound came in with an AUC(0-t) of 0.978 µg·h/mL. In data set [9], this compound returned a Cmax of 1.49 µg/mL. Moreover, in data set [10], the LC50 is more than 20 µM.
Turning to `O=C1C=C(NCC2CC2)C(=O)c2ccccc21`, the Activity in the data set filed under Danio rerio [4] and in the data set filed under Danio rerio [7] was -10.1% throughout. The inhibition at 48 h, 50 µM in data set [11] was 54.1%. For the same compound, the inhibition at 48 h, 10 µM in data set [12] came to 16.8%.
Regarding `CCC(O)CNC1=CC(=O)c2ccccc2C1=O` (stereo not drawn), in [11], the inhibition at 48 h, 50 µM is 69%. In data set [12], the inhibition at 48 h, 10 µM turned out to be 38.6%.
In the same order, the values of `O=C1C=C(NCCC2CCCCC2)C(=O)c2ccccc21` are 2.09% and 0.07%.
On to `CC(C)(C)CNC1=CC(=O)c2ccccc2C1=O`, for which, in [11], the inhibition at 48 h, 50 µM worked out at 22.4%. In addition, in data set [12], the inhibition at 48 h, 10 µM was 10.8%.
Take `O=C1C=C(NCCC2CC2)C(=O)c2ccccc21`: the inhibition at 48 h, 50 µM in [11] was found to be 56.4%. For the same compound, the inhibition at 48 h, 10 µM in data set [12] stood at 34.7%.
Turning to `CC1=C(NCCC(C)(C)C)C(=O)c2ccccc2C1=O`, the Activity in the data set listed under Danio rerio [4] was 3.3%. In data set [11], the inhibition at 48 h, 50 µM turned out to be 17.5%. For the same compound, in data set [12], the inhibition at 48 h, 10 µM was found to be 10.2%.
For `CC(C)(C)CCCNC1=CC(=O)c2ccccc2C1=O`, the Activity in the data set listed under Danio rerio [4] is given as -3%. In data set [11], the inhibition at 48 h, 50 µM was 6.75%. Also, the inhibition at 48 h, 10 µM in [12] came out at 3.81%.
Consider `CC(C)(O)CCNC1=CC(=O)c2ccccc2C1=O`, for which the Activity in the data set listed under Danio rerio [4] is 9.5%; in the data set filed under Danio rerio [7] it was -5.6%. Also, the inhibition at 48 h, 50 µM in data set [11] is 59.7%. Further, the inhibition at 48 h, 10 µM in data set [12] was determined as 25.5%.
As for `CC(C)=CCNC1=CC(=O)c2ccccc2C1=O`, the Activity in the data set listed under Danio rerio [4] was -4.4%. Moreover, in data set [11], the inhibition at 48 h, 50 µM came out at 38.3%. Further, the inhibition at 48 h, 10 µM in data set [12] stood at 15%.
On to `CC(C)CCCNC1=CC(=O)c2ccccc2C1=O`, for which the inhibition at 48 h, 50 µM in [11] is 21.3%. Also, the inhibition at 48 h, 10 µM in data set [12] was 28.8%.
Turning to `CC(O)CCNC1=CC(=O)c2ccccc2C1=O` (stereo not drawn), in the data set filed under Danio rerio [4], the Activity was 0.78%. Besides, in [11], the inhibition at 48 h, 50 µM is 64.2%. In addition, the inhibition at 48 h, 10 µM in [12] was found to be 19.4%.
Regarding `CC1=C(NCCC(C)C)C(=O)c2ccccc2C1=O`, the inhibition at 48 h, 50 µM in data set [11] stood at 21.4%. Further, the inhibition at 48 h, 10 µM in data set [12] was determined as 11.2%.
As to `CC(C)CC(C)NC1=CC(=O)c2ccccc2C1=O` (stereo not drawn), the inhibition at 48 h, 50 µM in data set [11] is 15%. Moreover, the inhibition at 48 h, 10 µM in [12] worked out at 2.09%.
As for `O=C1C=C(NCCC2CCCC2)C(=O)c2ccccc21`, the Activity in the data set filed under Danio rerio [4] came out at 45%. The inhibition at 48 h, 50 µM in data set [11] was 43.8%. In addition, the inhibition at 48 h, 10 µM in data set [12] was 35.4%.
In the case of `CN(CCCNC1=CC(=O)c2ccccc2C1=O)c1ccccc1`, in the data set filed under Danio rerio [4], the Activity is on record as 7.3%. The inhibition at 48 h, 50 µM in [11] was 10.2%. In addition, the inhibition at 48 h, 10 µM in [12] came out at 11.5%.
As to `O=C1C=C(NCCC2CCC2)C(=O)c2ccccc21`, in the data set listed under Danio rerio [13], the Activity is 21.4%. In data set [11], the inhibition at 48 h, 50 µM amounted to 36.3%. Besides, the inhibition at 48 h, 10 µM in data set [12] is 27.2%.
With `CCN(C)CCNC1=CC(=O)c2ccccc2C1=O`, in data set [11], the inhibition at 48 h, 50 µM is 101%. Also, the inhibition at 48 h, 10 µM in data set [12] stood at 86.2%.
In the case of `O=C1C=C(NCC2CCC2)C(=O)c2ccccc21`, the inhibition at 48 h, 50 µM in [11] was 62.3%. Also, the inhibition at 48 h, 10 µM in data set [12] stood at 33.7%.
As to `CCC(C)CNC1=CC(=O)c2ccccc2C1=O` (stereo not drawn), the Activity in the data set filed under Danio rerio [4] was 23%. Further, the inhibition at 48 h, 50 µM in data set [11] is 41.2%. Moreover, in data set [12], the inhibition at 48 h, 10 µM turned out to be 14.8%.
As for `CC(C)(C)CCNC1=CC(=O)c2ccccc2C1=O`, the inhibition at 48 h, 50 µM in data set [11] came out at 17%. The inhibition at 48 h, 10 µM in [12] worked out at 11.9%.
Take `CN(C)CCNC1=CC(=O)c2ccccc2C1=O`: the inhibition at 48 h, 50 µM in [11] came to 99.8%. In addition, the inhibition at 48 h, 10 µM in data set [12] was 82.6%.
Take `CCN(CC)CCNC1=CC(=O)c2ccccc2C1=O`: the Activity in the data set listed under Danio rerio [4] is listed as -7.2%; in the data set filed under Danio rerio [7], 27%. Further, the inhibition at 48 h, 50 µM in data set [11] is 100%. Further, the inhibition at 48 h, 10 µM in [12] worked out at 83.8%.
Turning to `CN(C)CCCNC1=CC(=O)c2ccccc2C1=O`, the inhibition at 48 h, 50 µM in [11] worked out at 96.7%. Further, in the data set listed under Danio rerio [7], the Activity was -2.9%. In addition, the inhibition at 48 h, 10 µM in data set [12] turned out to be 74.5%.
As to `CC(CO)CCNC1=CC(=O)c2ccccc2C1=O` (stereo not drawn), the Activity is listed as -2.4% in the data set filed under Danio rerio [4] and 8.2% in the data set filed under Danio rerio [7]. In addition, the inhibition at 48 h, 50 µM in [11] was determined as 76.7%. For the same compound, the inhibition at 48 h, 10 µM in data set [12] is 25.7%.
By ED50 is commonly meant the dose at which the effect has come halfway, by size or by number of responders. With `C=C(C)[C@@H]1CCC(C)=C[C@H]1c1c(O)cc(CCCCC)cc1O` [CANNABIDIOL], the ED50 in the data set on Mus musculus worked out at 174 mg/kg.
`NC(=O)OCC(COC(N)=O)c1ccccc1` [FELBAMATE]: the ED50 with Mus musculus amounted to 97.5 mg/kg. Besides, in [1], the TD50 at 1 h came to 452 mg/kg.
The compound `CC1=CC(=O)c2ccccc2C1=O` [MENADIONE] had a half-life in [2] of 27 min. In the data set filed under Danio rerio [5], the EC50 was found to be 3 µM. The LC50 in [10] came to 6 µM. The Drug metabolism result in data set [14] is “Metabolite_Detected”.
In the case of `CCCC(CCC)C(=O)O` [VALPROIC ACID], in the data set with Mus musculus, the ED50 worked out at 289 mg/kg.
